# Values joined by “and” are separate entries in the source; they are usually repeats but may differ in a detail not shown here. Identical values can stand only once.
# System: U2OS
# Assay: Multiplex assay against U2OS
# Assay type: toxicity, cell-based
# Conditions: human, 12 h, 1 µM, compound concentration 1 uM
# Method in brief: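 Tubulin, mitochondrial-mass and membrane-permeability phenotypes are per cents of healthy-nucleus cells. Cells were gated by CellPathfinder machine learning into Hoechst high-intensity objects or normal cells, normal cells into healthy, pyknosed or fragmented nuclei, and pyknosed cells into mitotic or apoptotic. Before that, live cells stained at seeding with Hoechst33342, BioTracker Green Microtubule Cytoskeleton Dye, MitoTracker Red and Annexin V Alexa Fluor 680 were imaged on a CQ1 microscope at 37°C and 5% CO2 after compound addition.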
Structure (SMILES),Population Apoptotic (%),Population Fragmented Nuclei (%),Population Healthy Nuclei (%),Population Hoechst High Intensity Objects (%),Population Membrane Permeable-Phenotype (%),Population Mitochondria Different-Phenotype (%),Population Mitotic Cells (%),Population Normal (%),Population Pyknosed Nuclei (%),Population Tubulin-Different-Phenotype (%)
CN(C)CCCc1cc(C(=O)Nc2ccc(-c3ccncc3)cc2)ccc1O.Cl.Cl,89% and 100%,29% and 10%,60% and 75%,2% and 0%,6% and 2%,0% and 1%,10% and 0%,97% and 99%,9% and 13%,3% and 0%
CC(F)(F)CN1CCOc2c(nn(-c3ccccc3Cl)c2-c2ccc(Cl)cc2)C1=O,81% and 100%,–,53% and 71%,2% and 0%,3%,–,18% and 0%,97% and 99%,–,8% and 4%
COc1ccc2c(c1)C(C(=O)N(Cc1ccc(N(C)C)cc1)c1ccc(C(C)C)cc1)CCC2.Cl (stereo not drawn),70%,36% and 17%,54% and 73%,4% and 3%,8% and 9%,5% and 3%,29% and 30%,95% and 96%,9% and 8%,4% and 2%
CCCCC(=O)N(Cc1ccc(-c2ccccc2-c2nnn[nH]2)cc1)[C@H](C(=O)O)C(C)C,85% and 100%,28% and 15%,63% and 79%,1% and 3%,8% and 9%,3% and 5%,14% and 0%,98% and 96%,8% and 4%,4% and 2%

# Same assay, conditions: human, 12 h, 1 µM, compound concentration 1 uM
row,Structure (SMILES),Total Cell Count
1,CN(C)CCCc1cc(C(=O)Nc2ccc(-c3ccncc3)cc2)ccc1O.Cl.Cl,199 and 124
2,CC(F)(F)CN1CCOc2c(nn(-c3ccccc3Cl)c2-c2ccc(Cl)cc2)C1=O,219 and 121
3,COc1ccc2c(c1)C(C(=O)N(Cc1ccc(N(C)C)cc1)c1ccc(C(C)C)cc1)CCC2.Cl (stereo not drawn),264 and 122
4,CCCCC(=O)N(Cc1ccc(-c2ccccc2-c2nnn[nH]2)cc1)[C@H](C(=O)O)C(C)C,259 and 130

# Same assay, conditions: human, 12 h, 10 µM, compound concentration 10 uM
Structure (SMILES),Population Apoptotic (%),Population Fragmented Nuclei (%),Population Healthy Nuclei (%),Population Hoechst High Intensity Objects (%),Population Membrane Permeable-Phenotype (%),Population Mitochondria Different-Phenotype (%),Population Mitotic Cells (%),Population Normal (%),Population Pyknosed Nuclei (%),Population Tubulin-Different-Phenotype (%)
CN(C)CCCc1cc(C(=O)Nc2ccc(-c3ccncc3)cc2)ccc1O.Cl.Cl,77% and 42%,28% and 24%,62% and 63%,4% and 1%,7% and 4%,1% and 8%,22% and 57%,95% and 98%,9% and 12%,2%
CC(F)(F)CN1CCOc2c(nn(-c3ccccc3Cl)c2-c2ccc(Cl)cc2)C1=O,83% and 60%,–,62% and 71%,1%,10%,–,16% and 40%,98%,–,14% and 5%
COc1ccc2c(c1)C(C(=O)N(Cc1ccc(N(C)C)cc1)c1ccc(C(C)C)cc1)CCC2.Cl (stereo not drawn),38% and 60%,27% and 16%,50% and 60%,4%,73% and 43%,55% and 73%,61% and 40%,95%,22% and 23%,80% and 58%
CCCCC(=O)N(Cc1ccc(-c2ccccc2-c2nnn[nH]2)cc1)[C@H](C(=O)O)C(C)C,75%,35% and 24%,55% and 71%,1% and 0%,3% and 1%,2%,25%,98% and 99%,9% and 3%,2% and 0%

# Same assay, conditions: human, 12 h, 10 µM, compound concentration 10 uM
row,Structure (SMILES),Total Cell Count
1,CN(C)CCCc1cc(C(=O)Nc2ccc(-c3ccncc3)cc2)ccc1O.Cl.Cl,237 and 113
2,CC(F)(F)CN1CCOc2c(nn(-c3ccccc3Cl)c2-c2ccc(Cl)cc2)C1=O,216 and 130
3,COc1ccc2c(c1)C(C(=O)N(Cc1ccc(N(C)C)cc1)c1ccc(C(C)C)cc1)CCC2.Cl (stereo not drawn),224 and 113
4,CCCCC(=O)N(Cc1ccc(-c2ccccc2-c2nnn[nH]2)cc1)[C@H](C(=O)O)C(C)C,218 and 108

# Same assay, conditions: human, 24 h, 1 µM, compound concentration 1 uM
Structure (SMILES),Population Apoptotic (%),Population Fragmented Nuclei (%),Population Healthy Nuclei (%),Population Hoechst High Intensity Objects (%),Population Membrane Permeable-Phenotype (%),Population Mitochondria Different-Phenotype (%),Population Mitotic Cells (%),Population Normal (%),Population Pyknosed Nuclei (%),Population Tubulin-Different-Phenotype (%)
CN(C)CCCc1cc(C(=O)Nc2ccc(-c3ccncc3)cc2)ccc1O.Cl.Cl,100% and 94%,28% and 11%,65% and 77%,2% and 4%,5% and 7%,2% and 5%,0% and 5%,97% and 95%,6% and 11%,3% and 5%
CC(F)(F)CN1CCOc2c(nn(-c3ccccc3Cl)c2-c2ccc(Cl)cc2)C1=O,95% and 90%,–,55% and 71%,4% and 1%,9%,–,4% and 10%,95% and 98%,–,6% and 13%
COc1ccc2c(c1)C(C(=O)N(Cc1ccc(N(C)C)cc1)c1ccc(C(C)C)cc1)CCC2.Cl (stereo not drawn),75% and 100%,27% and 18%,61% and 73%,4% and 2%,5%,4% and 1%,24% and 0%,95% and 97%,11% and 7%,4% and 2%
CCCCC(=O)N(Cc1ccc(-c2ccccc2-c2nnn[nH]2)cc1)[C@H](C(=O)O)C(C)C,86% and 83%,23% and 10%,68% and 77%,2% and 6%,5% and 9%,3% and 6%,13% and 16%,97% and 93%,7% and 12%,2% and 7%

# Same assay, conditions: human, 24 h, 1 µM, compound concentration 1 uM
row,Structure (SMILES),Total Cell Count
1,CN(C)CCCc1cc(C(=O)Nc2ccc(-c3ccncc3)cc2)ccc1O.Cl.Cl,247 and 178
2,CC(F)(F)CN1CCOc2c(nn(-c3ccccc3Cl)c2-c2ccc(Cl)cc2)C1=O,246 and 155
3,COc1ccc2c(c1)C(C(=O)N(Cc1ccc(N(C)C)cc1)c1ccc(C(C)C)cc1)CCC2.Cl (stereo not drawn),273 and 146
4,CCCCC(=O)N(Cc1ccc(-c2ccccc2-c2nnn[nH]2)cc1)[C@H](C(=O)O)C(C)C,289 and 158

# Same assay, conditions: human, 24 h, 10 µM, compound concentration 10 uM
Structure (SMILES),Population Apoptotic (%),Population Fragmented Nuclei (%),Population Healthy Nuclei (%),Population Hoechst High Intensity Objects (%),Population Membrane Permeable-Phenotype (%),Population Mitochondria Different-Phenotype (%),Population Mitotic Cells (%),Population Normal (%),Population Pyknosed Nuclei (%),Population Tubulin-Different-Phenotype (%)
CN(C)CCCc1cc(C(=O)Nc2ccc(-c3ccncc3)cc2)ccc1O.Cl.Cl,72% and 66%,28% and 21%,58% and 63%,4% and 0%,6% and 4%,3% and 8%,27% and 33%,95% and 100%,13% and 15%,1% and 2%
CC(F)(F)CN1CCOc2c(nn(-c3ccccc3Cl)c2-c2ccc(Cl)cc2)C1=O,70% and 80%,–,63% and 77%,1%,–,–,29% and 20%,98%,–,7% and 5%
COc1ccc2c(c1)C(C(=O)N(Cc1ccc(N(C)C)cc1)c1ccc(C(C)C)cc1)CCC2.Cl (stereo not drawn),71% and 86%,25% and 20%,50% and 57%,2% and 9%,54% and 45%,42% and 53%,28% and 13%,97% and 90%,24% and 22%,49% and 48%
CCCCC(=O)N(Cc1ccc(-c2ccccc2-c2nnn[nH]2)cc1)[C@H](C(=O)O)C(C)C,82% and 84%,31% and 22%,59% and 67%,2% and 0%,3% and 4%,2% and 8%,17% and 15%,97% and 100%,8% and 9%,2% and 6%

# Same assay, conditions: human, 24 h, 10 µM, compound concentration 10 uM
row,Structure (SMILES),Total Cell Count
1,CN(C)CCCc1cc(C(=O)Nc2ccc(-c3ccncc3)cc2)ccc1O.Cl.Cl,257 and 118
2,CC(F)(F)CN1CCOc2c(nn(-c3ccccc3Cl)c2-c2ccc(Cl)cc2)C1=O,248 and 154
3,COc1ccc2c(c1)C(C(=O)N(Cc1ccc(N(C)C)cc1)c1ccc(C(C)C)cc1)CCC2.Cl (stereo not drawn),224 and 115
4,CCCCC(=O)N(Cc1ccc(-c2ccccc2-c2nnn[nH]2)cc1)[C@H](C(=O)O)C(C)C,272 and 135

# Same assay, conditions: human, 48 h, 1 µM, compound concentration 1 uM
Structure (SMILES),Population Apoptotic (%),Population Fragmented Nuclei (%),Population Healthy Nuclei (%),Population Hoechst High Intensity Objects (%),Population Membrane Permeable-Phenotype (%),Population Mitochondria Different-Phenotype (%),Population Mitotic Cells (%),Population Normal (%),Population Pyknosed Nuclei (%),Population Tubulin-Different-Phenotype (%)
CN(C)CCCc1cc(C(=O)Nc2ccc(-c3ccncc3)cc2)ccc1O.Cl.Cl,88% and 93%,25% and 15%,69% and 71%,3%,5% and 7%,3%,11% and 6%,96%,5% and 13%,3% and 4%
CC(F)(F)CN1CCOc2c(nn(-c3ccccc3Cl)c2-c2ccc(Cl)cc2)C1=O,94% and 89%,–,66% and 69%,4% and 1%,6% and 7%,–,5% and 10%,95% and 98%,–,3% and 6%
COc1ccc2c(c1)C(C(=O)N(Cc1ccc(N(C)C)cc1)c1ccc(C(C)C)cc1)CCC2.Cl (stereo not drawn),80% and 93%,21% and 17%,65% and 73%,2% and 3%,10% and 6%,5% and 4%,–,97% and 96%,13% and 8%,3% and 2%
CCCCC(=O)N(Cc1ccc(-c2ccccc2-c2nnn[nH]2)cc1)[C@H](C(=O)O)C(C)C,86% and 85%,17% and 20%,75% and 68%,2% and 3%,5% and 7%,3%,13% and 15%,97% and 96%,7% and 10%,2% and 3%

# Same assay, conditions: human, 48 h, 1 µM, compound concentration 1 uM
row,Structure (SMILES),Total Cell Count
1,CN(C)CCCc1cc(C(=O)Nc2ccc(-c3ccncc3)cc2)ccc1O.Cl.Cl,338 and 259
2,CC(F)(F)CN1CCOc2c(nn(-c3ccccc3Cl)c2-c2ccc(Cl)cc2)C1=O,333 and 203
3,COc1ccc2c(c1)C(C(=O)N(Cc1ccc(N(C)C)cc1)c1ccc(C(C)C)cc1)CCC2.Cl (stereo not drawn),369 and 203
4,CCCCC(=O)N(Cc1ccc(-c2ccccc2-c2nnn[nH]2)cc1)[C@H](C(=O)O)C(C)C,397 and 201

# Same assay, conditions: human, 48 h, 10 µM, compound concentration 10 uM
Structure (SMILES),Population Apoptotic (%),Population Fragmented Nuclei (%),Population Healthy Nuclei (%),Population Hoechst High Intensity Objects (%),Population Membrane Permeable-Phenotype (%),Population Mitochondria Different-Phenotype (%),Population Mitotic Cells (%),Population Normal (%),Population Pyknosed Nuclei (%),Population Tubulin-Different-Phenotype (%)
CN(C)CCCc1cc(C(=O)Nc2ccc(-c3ccncc3)cc2)ccc1O.Cl.Cl,74% and 68%,25% and 20%,61% and 63%,5% and 4%,5% and 13%,3% and 8%,25% and 32%,94% and 95%,12% and 16%,5% and 9%
CC(F)(F)CN1CCOc2c(nn(-c3ccccc3Cl)c2-c2ccc(Cl)cc2)C1=O,96% and 88%,–,68% and 72%,1% and 4%,8%,–,3% and 11%,98% and 95%,–,6% and 4%
COc1ccc2c(c1)C(C(=O)N(Cc1ccc(N(C)C)cc1)c1ccc(C(C)C)cc1)CCC2.Cl (stereo not drawn),73% and 92%,21% and 26%,47% and 49%,3% and 8%,43%,26% and 36%,–,96% and 91%,30% and 24%,31% and 42%
CCCCC(=O)N(Cc1ccc(-c2ccccc2-c2nnn[nH]2)cc1)[C@H](C(=O)O)C(C)C,83% and 87%,22% and 21%,70% and 60%,1% and 4%,6% and 4%,2% and 3%,16% and 12%,98% and 95%,7% and 17%,2% and 6%

# Same assay, conditions: human, 48 h, 10 µM, compound concentration 10 uM
row,Structure (SMILES),Total Cell Count
1,CN(C)CCCc1cc(C(=O)Nc2ccc(-c3ccncc3)cc2)ccc1O.Cl.Cl,352 and 160
2,CC(F)(F)CN1CCOc2c(nn(-c3ccccc3Cl)c2-c2ccc(Cl)cc2)C1=O,322 and 204
3,COc1ccc2c(c1)C(C(=O)N(Cc1ccc(N(C)C)cc1)c1ccc(C(C)C)cc1)CCC2.Cl (stereo not drawn),265 and 126
4,CCCCC(=O)N(Cc1ccc(-c2ccccc2-c2nnn[nH]2)cc1)[C@H](C(=O)O)C(C)C,347 and 188
